According to ChEMBL document CHEMBL2062504, “Diterpenoid alkaloids from the lateral root of Aconitum carmichaelii” (J Nat Prod, 2012):
The source made the active and inactive calls. No cut-off for these calls is given here.

What was measured:
[1] = system: MCF7; experiment: Cytotoxicity against human MCF7 cells at 10 uM after 96 hrs by MTT assay; format: functional, cell-based
[2] = system: KETR3; experiment: Cytotoxicity against human Ketr3 cells at 10 uM after 96 hrs by MTT assay; format: functional, cell-based
[3] = system: Liver microsomes; experiment: Antioxidant activity in rat liver microsome assessed as inhibition of FeSO4-induced lipid peroxidation at 10 uM incubated for 15 mins prior to FeSO4-challenge measured after 15 mins by modified thiobarbituric acid method; format: functional
[4] = system: Bel-7402; experiment: Cytotoxicity against human Bel7402 cells at 10 uM after 96 hrs by MTT assay; format: functional, cell-based
[5] = system: Mus musculus; experiment: Analgesic activity in mouse assessed as reduction in acetic acid-induced writhing at 0.5 mg/kg, ip relative to vehicle-treated control; format: functional; parameters: scale not given: the % may be the effect or the level left; conditions: route intraperitoneal
Summary of the method: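 Acetic acid-induced writhing test in mice. Compound given intraperitoneally at 0.5 mg/kg. Analgesia expressed as percent reduction in number of writhes versus blank control.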

[6] = system: Peritoneal macrophage cell; experiment: Antiinflammatory activity in mouse peritoneal macrophages assessed as inhibition of nitric oxide production at 10 uM; format: functional, cell-based
[7] = system: BGC-823; experiment: Cytotoxicity against human BGC823 cells at 10 uM after 96 hrs by MTT assay; format: functional, cell-based
[8] = Toxicity in ip dosed mouse acetic acid wrtihe model; format: organism-based; conditions: in vivo
Summary of the method: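 Acute toxicity in mice dosed intraperitoneally, reported as LD50 in mg/kg.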

[9] = system: Mus musculus; experiment: Toxicity in mouse acetic acid writhe model assessed as mortality at 5 mg/kg, ip; format: organism-based; parameters: dose 5 mg/kg, route intraperitoneal; conditions: in vivo
Summary of the method: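 Mice given 5 mg/kg ip in the acetic acid-induced writhing test; deaths recorded, alongside percent reduction of writhes versus blank control.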

[10] = system: A549; experiment: Cytotoxicity against human A549 cells at 10 uM after 96 hrs by MTT assay; format: functional, cell-based
[11] = system: WB-F344; experiment: Hepatoprotective activity against DL-galactosamine-induced cell death in rat WB-F344 cells at 10 uM incubated for 1 hr prior to DL-galactosamine-challenge measured after 24 hrs by MTT assay; format: functional, cell-based
[12] = system: HCT-8; experiment: Cytotoxicity against human HCT8 cells at 10 uM after 96 hrs by MTT assay; format: functional, cell-based

SMILES | Activity [1] | Activity [2] | inhibition [3] | Activity [4] | Activity [5] [%] | inhibition [6] | Activity [7] | LD50 [8] [mg/kg] | Activity [9] | Activity [10] | Activity [11] | Activity [12]
COC[C@@]12CC[C@H](OC)[C@]34C([C@H]([C@H](OC)[C@H]13)[C@]1(OC(C)=O)[C@H]3[C@@H](OC(=O)c5ccccc5)[C@](O)(C[C@H]34)[C@H](OC)[C@@H]1O)N(C)C2 | inactive | inactive | inactive | inactive | 30 | inactive | inactive | 4.37 | Toxic | inactive | inactive | inactive
COC[C@@]12CC[C@H](OC)[C@]34C(C([C@H](OC)[C@H]13)[C@]1(OC(C)=O)[C@H]3[C@@H](OC(=O)c5ccccc5)[C@](O)(C[C@H]34)[C@@H](OC)[C@@H]1O)N(C)C2 [HYPACONITINE] | inactive | inactive | inactive | inactive | 36 | inactive | inactive | 2.65 | Toxic | inactive | inactive | inactive
